From article PMC11843194 (Experimental and Therapeutic Medicine, 2025)
Like-named read-outs stand apart in the source and are kept apart here.

Assays:
[1] = rats; ketoconazole combined with sunitinib; cited from earlier work
[2] = format: in vivo, human
In short: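 Routine TDM of trough serum sunitinib and N-desethyl sunitinib in one patient, reported as total concentration (the sum of both); the clinical target trough is 50-100 ng/ml. Sampling: immediately before dasatinib and on days 7, 32, 70 and 84. Sunitinib was given orally at 14 days on/7 days off: 50 mg/day, 37.5 mg/day from day 18, then 50/37.5 mg/day alternately from day 81.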

[3] = format: in vivo, human; remark: listed apart in the source
In short: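 Serum from the patient was taken 8 h after dasatinib dosing, using the residue of samples drawn for sunitinib TDM, and assayed later by LC-MS/MS (LLOQ 0.5 ng/ml). Samples were from days 7, 32 and 84. Oral dasatinib was given at 60 mg/day, then 50 mg/day from day 28, alongside sunitinib; esomeprazole magnesium was a concomitant drug.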

[4] = test system: chronic myeloid leukemia (CML); experiment: Response of chronic myeloid leukemia to dasatinib in the patient; format: in vivo, human; settings: day 154 after starting dasatinib; BCR::ABL1^IS≤1%
In short: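 Patient with chronic-phase CML took oral dasatinib at 60 mg/day from day 1. Cytogenetic response was defined as BCR::ABL1IS≤1% and assessed on day 154.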

[5] = test system: CYP3A4; settings: cited from earlier work
[6] = cited from earlier work
[7] = Adverse events; format: in vivo, human; settings: day -30; sunitinib 50 mg/day alone
In short: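 Single patient with metastatic renal cell carcinoma on oral sunitinib monotherapy, 14 days on/7 days off, before dasatinib started (day 1). Adverse events graded by CTCAE. Hand-foot skin reaction was managed with heparinoid cream and diarrhea with bifidobacterial powder.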

[8] = test system: metastatic renal cell carcinoma (mRCC); experiment: Course of metastatic renal cell carcinoma under sunitinib in the patient; format: in vivo, human; settings: day 186; led to change from sunitinib to axitinib
[9] = clinical practice, sum of sunitinib and N-desethyl sunitinib; cited from earlier work
[10] = day 7, sunitinib 50 mg/day with dasatinib 60 mg/day
[11] = day 32, sunitinib 37.5 mg/day with dasatinib 50 mg/day
[12] = day 84, sunitinib 50.0 and 37.5 mg/day alternately with dasatinib 50 mg/day
[13] = immediately before starting dasatinib, sunitinib 50 mg/day alone, 14 days on/7 days off

CC(=O)N1CCN(c2ccc(OCC3COC(Cn4ccnc4)(c4ccc(Cl)cc4Cl)O3)cc2)CC1 (centres unmarked) [ketoconazole]
effect of combination on the concentration of sunitinib [1]: significantly increased

Cc1nc(Nc2ncc(C(=O)Nc3c(C)cccc3Cl)s2)cc(N2CCN(CCO)CC2)n1 [dasatinib]
effect of dasatinib combination on sunitinib serum concentration ([2]; day 7 versus before dasatinib, sunitinib 50 mg/day): no change
dasatinib serum concentration ([3]; day 7, 8 h after administration, dasatinib 60 mg/day with sunitinib): 1.16 ng/mL
dasatinib serum concentration ([3]; day 84, 8 h after administration, dasatinib 50 mg/day with sunitinib): 2.75 ng/mL
concentration at 8 h ([3]; male, human, serum, oral, 50 mg/day): 3 ng/mL
response for CML [4]: complete cytogenetic response
CYP3A4 inhibition [5]: moderate
solubility [6]: pH-dependent

CCN(CC)CCNC(=O)c1c(C)[nH]c(/C=C2\C(=O)Nc3ccc(F)cc32)c1C [sunitinib]
trough serum concentration [2, 10]: 64.9 ng/mL
trough serum concentration [2, 11]: 28.6 ng/mL
trough serum concentration [2, 12]: 38.7 ng/mL
trough serum concentration [2, 13]: 63.7 ng/mL
diarrhea, CTCAE grade [7]: 1
hand-foot skin reaction (HFSR), CTCAE grade [7]: 1
course of RCC metastases [8]: pancreatic and left adrenal metastases were enlarged
target trough concentration as total sunitinib concentration [9]: 50 to 100 ng/mL

CCNCCNC(=O)c1c(C)[nH]c(/C=C2\C(=O)Nc3ccc(F)cc32)c1C [N-desethyl sunitinib]
trough serum concentration [2, 10]: 12.2 ng/mL
trough serum concentration [2, 11]: 4.7 ng/mL
trough serum concentration [2, 12]: 7.4 ng/mL
trough serum concentration [2, 13]: 13.7 ng/mL
